Experimental data collected from several papers.
Each line is one published result; the experiments were not run side by side.
Effect on: microbial growth

Cc1cc(NS(=O)(=O)c2ccc(N)cc2)no1 — MIC (Salmonella enterica; 20 h, pH 7.2): 64 µg/mL
O=C(O)CN1C(=O)/C(=C/c2ccc(-c3ccc(N(c4ccccc4)c4ccccc4)cc3)c3ccccc23)SC1=S — MIC (Bacillus cereus; broth dilution; ATCC10876): 1000 µg/mL
O=C(Nc1ncc([N+](=O)[O-])s1)c1ccncc1 — MIC (Helicobacter pylori; broth dilution; 26695; 27 h): 16 µM
Oc1ccc(-c2nc(-c3ccc(Oc4ccccc4)cc3)no2)cc1 — MIC (Bacillus cereus; broth dilution; ATCC13061): 2 µg/mL
O=C(Nc1ncc([N+](=O)[O-])s1)C1CCCCC1 — MIC (Helicobacter pylori; broth dilution; 26695; 27 h): 1.2 µM
O=C(O)CN1C(=O)/C(=C/c2ccc(-c3ccc(N(c4ccccc4)c4ccccc4)cc3)cc2)NC1=S — MIC (Bacillus cereus; broth dilution; ATCC10876): 125 µg/mL
CC1(C)S[C@@H]2[C@H](NC(=O)[C@H](N)c3ccccc3)C(=O)N2[C@H]1C(=O)O — MIC (Salmonella enterica; 20 h, pH 7): 1 µg/mL
O=C(Nc1ncc([N+](=O)[O-])s1)c1cccnc1 — MIC (Helicobacter pylori; broth dilution; 26695; 27 h): 4 µM
C[C@@H](O)[C@H]1C(=O)N2C(C(=O)O)=C(S[C@@H]3CN[C@H](C(=O)N(C)C)C3)[C@H](C)[C@H]12 — MIC (Salmonella enterica; broth dilution; TYPHIMURIUM; clinical isolate): ≤ 0.5 µg/mL
CO/N=C(\C(=O)N[C@@H]1C(=O)N2C(C(=O)O)=C(CSc3nc(=O)c(=O)[nH]n3C)CS[C@H]12)c1csc(N)n1 — MIC (Salmonella enterica; F98, TYPHIMURIUM; 20 h, pH 5.5): 0.25 µg/mL
O=C(O)CN1C(=O)/C(=C/c2c3ccccc3c(-c3ccc(N(c4ccccc4)c4ccccc4)cc3)c3ccccc23)NC1=S — MIC (Bacillus cereus; broth dilution; ATCC10876): > 1000 µg/mL
CS(=O)(=O)c1ccc([C@@H](O)[C@@H](CF)NC(=O)C(Cl)Cl)cc1 — MIC (Salmonella enterica; F98, TYPHIMURIUM; 20 h, pH 5.5): 4 µg/mL
O=C1NC(=S)S/C1=C\c1c2ccccc2c(-c2ccc(N(c3ccccc3)c3ccccc3)cc2)c2ccccc12 — MIC (Bacillus cereus; broth dilution; ATCC10876): > 1000 µg/mL
C=C[C@@]1(C)C=C2CC[C@@H]3[C@](C)(CCC[C@@]3(C)C(=O)O)[C@H]2CC1 — MIC (Helicobacter pylori; broth dilution): 31.2 µg/mL
